Reference: ChEMBL document CHEMBL1139334, “Discovery of novel analgesic and anti-inflammatory 3-arylamine-imidazo[1,2-a]pyridine symbiotic prototypes” (Bioorg Med Chem, 2009)
Activity calls are given as the source filed them. The rule behind the calls is not given here.

What was measured:
Mus musculus [1] = experiment: Analgesic activity in Swiss mouse assessed as inhibition of acetic acid-induced abdominal constriction at 100 umol/kg, po administered 1 hr before acetic acid challenge; assay type: functional; conditions: Abdomen
Outline: (§1)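 Swiss mice (18–23 g) received compounds orally as a suspension in 5% arabic gum in saline; controls received an equal volume of vehicle. After 1 h, 0.6% acetic acid (0.1 ml/10 g) was given ip. Constrictions were counted for 20 min, starting 10 min after injection. Results are % inhibition versus vehicle; N = 7–10 per group; mean ± SEM; one-way ANOVA with Dunnett test.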

Rattus norvegicus [2] = experiment: Antiinflammatory activity in Wistar rat assessed as inhibition of carrageenan-induced paw edema at 100 umol/kg, po measured 3 hrs post carrageenan challenge; assay type: functional
Outline: (§2)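 Fasted Wistar rats of both sexes (150–200 g) were dosed orally with a suspension in 5% arabic gum in saline; controls received vehicle. After 1 h, 1% carrageenan (0.1 ml, […]) was injected subplantarly into the right hind paw and sterile saline into the left. Paw volumes were read by glass plethysmometer 3 h later. Edema is the carrageenan-minus-saline paw volume; results are % inhibition versus vehicle.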

Rattus norvegicus [3] = experiment: Antiinflammatory activity in po dosed Wistar rat assessed as inhibition of carrageenan-induced paw edema measured 3 hrs post carrageenan challenge; assay type: functional; outline: as §2
Rattus norvegicus [4] = experiment: Antihyperalgesic activity in Wistar rat assessed as inhibition of capsaicin-induced thermal hyperalgesia at 100 umol/kg, po; assay type: functional, organism-based
Outline: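 Fasted Wistar rats of both sexes (150–200 g) had basal and acclimatization withdrawal latencies recorded on a 52 °C hot plate. Compound was given orally 1 h before an intraplantar injection of 5% capsaicin in DMSO into the right hind paw. Right hind paw withdrawal latency was timed by chronometer at 2, 5, 10, 30 and 60 min post-challenge.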

Mus musculus [5] = experiment: Analgesic activity in po dosed Swiss mouse assessed as inhibition of acetic acid-induced abdominal constriction administered 1 hr before acetic acid challenge; assay type: functional; conditions: Abdomen; outline: as §1
[6] = molecular target: T1, Prostaglandin G/H synthase 2 (Homo sapiens, UniProt P35354); experiment: Inhibition of PGHS2 in human whole blood assessed as inhibition of TXB2 production by radioimmunoassay; assay type: tissue-based
T1 sequence (P35354 whole entry): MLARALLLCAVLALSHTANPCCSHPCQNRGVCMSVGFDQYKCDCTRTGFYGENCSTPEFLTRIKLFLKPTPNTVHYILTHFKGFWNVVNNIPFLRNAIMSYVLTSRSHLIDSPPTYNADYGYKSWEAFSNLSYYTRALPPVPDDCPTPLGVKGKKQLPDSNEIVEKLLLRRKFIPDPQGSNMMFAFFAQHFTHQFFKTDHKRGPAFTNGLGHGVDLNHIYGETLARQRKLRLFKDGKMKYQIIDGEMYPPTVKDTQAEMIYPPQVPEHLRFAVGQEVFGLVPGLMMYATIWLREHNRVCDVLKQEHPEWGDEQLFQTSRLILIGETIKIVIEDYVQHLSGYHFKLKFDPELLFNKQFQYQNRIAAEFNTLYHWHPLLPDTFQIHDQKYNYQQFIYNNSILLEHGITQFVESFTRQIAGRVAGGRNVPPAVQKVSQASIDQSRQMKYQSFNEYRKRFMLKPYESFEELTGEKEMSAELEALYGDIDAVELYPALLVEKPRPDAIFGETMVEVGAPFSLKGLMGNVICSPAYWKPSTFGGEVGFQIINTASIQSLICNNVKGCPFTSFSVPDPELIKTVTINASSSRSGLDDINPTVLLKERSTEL

Compound | inhibition in vivo at 100 µmol/kg (Mus musculus [1]) | inhibition in vivo at 100 µmol/kg (Rattus norvegicus [2]) | ED50 (Rattus norvegicus [3]) | Activity (Rattus norvegicus [4]) | ED50 (Mus musculus [5]) | IC50 [6]
c1ccc(Nc2c(-c3ccccc3)nc3ccccn23)cc1 | 10.8% | 63.9% | 14.5 µmol/kg | Active |  | 
c1ccc(Nc2c(-c3ccncc3)nc3ccccn23)cc1 | 13% | 49.9% | 11.5 µmol/kg | Active |  | 
CS(=O)(=O)c1ccc(Nc2c(-c3ccccn3)nc3ccccn23)cc1 | 33.7% | 18.5% |  | Active |  | 
Cc1ccc(-c2cc(C(F)(F)F)nn2-c2ccc(S(N)(=O)=O)cc2)cc1 [CELECOXIB] | 46.1% | 30% | 87.7 µmol/kg |  | 247 µmol/kg | 
CS(=O)(=O)c1ccc(Nc2c(-c3ccncc3)nc3ccccn23)cc1 | 33.6% | 1.8% |  | Active |  | 
c1ccc(Nc2c(-c3ccccn3)nc3ccccn23)cc1 | -3% | 33.4% |  | Active |  | 18.5 µM
COc1ccc(Nc2c(-c3ccc(S(C)(=O)=O)cc3)nc3ccccn23)cc1 | 53% | 41.7% | 8.7 µmol/kg | inactive | 22.7 µmol/kg | 2.8 µM
CS(=O)(=O)c1ccc(-c2nc3ccccn3c2Nc2ccccc2)cc1 | 7.4% | 28.2% |  | inactive |  | 
CS(=O)(=O)c1ccc(-c2nc3ccccn3c2Nc2ccccn2)cc1 | 22.2% | 17.2% |  | Active |  | 
